Data from PMC8892665 (ACS Omega, 2022).
“And” between values parts separate entries of the source, which are not always exact repeats. Identical values can stand only once.

Experiments:
[1] = DPPH free radical scavenging; settings: for DPPH radical scavenging IC50: concentrations 100, 50, 25, 10 μg/mL, graphical method; for DPPH radical scavenging % inhibition: at 100 μg/mL
In short: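 DPPH (3.92 mg per 100 mL of 82% methanol) was combined with test compound at final 100, 50, 25 or 10 μg/mL and incubated 1 h at 25 °C in the dark. Absorbance at 517 nm. Scavenging % = […]. Triplicate, ascorbic acid positive control, IC50 obtained graphically.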

[2] = biological target: calf intestinal alkaline phosphatase (CIAP) (Bos taurus, UniProt P19111); assay: Calf intestinal alkaline phosphatase inhibition assay; format: biochemical
calf intestinal alkaline phosphatase (CIAP), sequence (P19111 20-533): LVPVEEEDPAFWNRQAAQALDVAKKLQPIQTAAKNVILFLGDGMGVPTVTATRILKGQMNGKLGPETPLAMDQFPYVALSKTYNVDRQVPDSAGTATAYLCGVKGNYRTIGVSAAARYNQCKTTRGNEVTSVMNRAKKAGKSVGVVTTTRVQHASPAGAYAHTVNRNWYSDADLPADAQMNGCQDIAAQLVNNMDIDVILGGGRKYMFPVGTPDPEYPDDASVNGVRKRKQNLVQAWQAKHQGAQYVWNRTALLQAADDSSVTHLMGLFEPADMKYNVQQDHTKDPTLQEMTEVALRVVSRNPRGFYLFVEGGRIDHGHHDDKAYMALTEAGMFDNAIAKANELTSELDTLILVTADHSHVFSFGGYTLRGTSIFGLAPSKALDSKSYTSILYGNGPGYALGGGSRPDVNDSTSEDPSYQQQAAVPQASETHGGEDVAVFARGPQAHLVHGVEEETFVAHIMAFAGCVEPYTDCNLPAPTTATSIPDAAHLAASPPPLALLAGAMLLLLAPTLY

Molecule | DPPH radical scavenging IC50 [1] | DPPH radical scavenging % inhibition [1] | alkaline phosphatase inhibitory activity (in words) [2]
COc1ccc(N2CC3=C(C2=O)C(c2ccc(O)cc2)NC(=O)N3)cc1 (stereo not shown) [3j, 4-(4-Hydroxyphenyl)-6-(4-methoxyphenyl)-3,4,6,7-tetrahydro-1H-pyrrolo[3,4-d]pyrimidine-2,5-dione] | 2.48 µg/mL | – | –
O=C1NC2=C(C(=O)N(Cc3ccc(Cl)cc3)C2)C(c2ccc(O)cc2)N1 (stereo not shown) [3c, 6-(4-Chlorobenzyl)-4-(4-hydroxyphenyl)-3,4,6,7-tetrahydro-1H-pyrrolo[3,4-d]pyrimidine-2,5-dione] | – | less than 50% | low activities
COc1ccc(N2CC3=C(C2=O)C(c2ccccc2O)NC(=O)N3)cc1 (stereo not shown) [4j, 4-(2-Hydroxyphenyl)-6-(4-methoxyphenyl)-3,4,6,7-tetrahydro-1H-pyrrolo[3,4-d]pyrimidine-2,5-dione] | 2.45 µg/mL | – | low activities
CCCCCCCCN1CC2=C(C1=O)C(c1ccccc1O)NC(=O)N2 (stereo not shown) [4b, 4-(2-Hydroxyphenyl)-6-octyl-3,4,6,7-tetrahydro-1H-pyrrolo[3,4-d]pyrimidine-2,5-dione] | 2.731 µg/mL and 2.73 µg/mL | – | –
O=C1NC2=C(C(=O)N(c3nc4ccccc4[nH]3)C2)C(c2ccc(O)cc2)N1 (stereo not shown) [3g, 6-(1H-Benzo[d]imidazol-2-yl)-4-(4-hydroxyphenyl)-3,4,6,7-tetrahydro-1H-pyrrolo[3,4-d]pyrimidine-2,5-dione] | 1.85 µg/mL | – | –
4-(4-Hydroxyphenyl)-6-(2-methoxyphenyl)-3,4,6,7-tetrahydro-1H-pyrrolo[3,4-d]pyrimidine-2,5-dione [3k] | – | less than 50% | low activities
O=C1NC2=C(C(=O)N(Cc3ccc(F)cc3)C2)C(c2ccc(O)cc2)N1 (stereo not shown) [3d, 6-(4-Fluorobenzyl)-4-(4-hydroxyphenyl)-3,4,6,7-tetrahydro-1H-pyrrolo[3,4-d]pyrimidine-2,5-dione] | – | less than 50% | –
O=C1NC2=C(C(=O)N(Cc3ccc(F)cc3)C2)C(c2ccccc2O)N1 (stereo not shown) [4d, 6-(4-Fluorobenzyl)-4-(2-hydroxyphenyl)-3,4,6,7-tetrahydro-1H-pyrrolo[3,4-d]pyrimidine-2,5-dione] | – | less than 50% | –
O=C1NC2=C(C(=O)N(Cc3ccccc3)C2)C(c2ccccc2O)N1 (stereo not shown) [4a, 6-Benzyl-4-(2-hydroxyphenyl)-3,4,6,7-tetrahydro-1H-pyrrolo[3,4-d]pyrimidine-2,5-dione] | – | less than 50% | –
4-(2-Hydroxyphenyl)-6-(2-methoxyphenyl)-3,4,6,7-tetrahydro-1H-pyrrolo[3,4-d]pyrimidine-2,5-dione [4i] | – | less than 50% | good activity
4-(2-Hydroxyphenyl)-6-(3-methoxyphenyl)-3,4,6,7-tetrahydro-1H-pyrrolo[3,4-d]pyrimidine-2,5-dione [4k] | – | less than 50% | no inhibition
O=C1NC2=C(C(=O)N(c3nc4ccccc4[nH]3)C2)C(c2ccccc2O)N1 (stereo not shown) [4g, 6-(1H-Benzo[d]imidazol-2-yl)-4-(2-hydroxyphenyl)-3,4,6,7-tetrahydro-1H-pyrrolo[3,4-d]pyrimidine-2,5-dione] | 0.75 µg/mL | 80% and 70–80% | no inhibition
O=C1NC2=C(C(=O)N(c3ccc(F)cc3)C2)C(c2ccccc2O)N1 (stereo not shown) [4f, 6-(4-Fluorophenyl)-4-(2-hydroxyphenyl)-3,4,6,7-tetrahydro-1H-pyrrolo[3,4-d]pyrimidine-2,5-dione] | 0.48 µg/mL | highest percent of inhibition | low activities
O=C1NC2=C(C(=O)N(c3ccc(F)cc3)C2)C(c2ccc(O)cc2)N1 (stereo not shown) [3f, 6-(4-Fluorophenyl)-4-(4-hydroxyphenyl)-3,4,6,7-tetrahydro-1H-pyrrolo[3,4-d]pyrimidine-2,5-dione] | 2.86 µg/mL | – | –
O=C1NC2=C(C(=O)N(c3ccc(Cl)cc3)C2)C(c2ccccc2O)N1 (stereo not shown) [4e, 6-(4-Chlorophenyl)-4-(2-hydroxyphenyl)-3,4,6,7-tetrahydro-1H-pyrrolo[3,4-d]pyrimidine-2,5-dione] | – | 60% | –
O=C1O[C@H]([C@@H](O)CO)C(O)=C1O [ascorbic acid, reference compound] | 0.25 µg/mL | 97% | –
4-(4-Hydroxyphenyl)-6-(3-methoxyphenyl)-3,4,6,7-tetrahydro-1H-pyrrolo[3,4-d]pyrimidine-2,5-dione [3i] | – | less than 50% | no inhibition
O=C1NC2=C(C(=O)N(Cc3ccccc3)C2)C(c2ccc(O)cc2)N1 (stereo not shown) [3a, 6-Benzyl-4-(4-hydroxyphenyl)-3,4,6,7-tetrahydro-1H-pyrrolo[3,4-d]pyrimidine-2,5-dione] | 2.61 µg/mL | about 60% | no inhibition
6-(4-Hydroxyphenyl)-6-(2-nitrophenyl)-3,4,6,7-tetrahydro-1H-pyrrolo[3,4-d]pyrimidine-2,5-dione [3h] | 2.61 µg/mL | about 60% | moderate activity
CCCCCCCCN1CC2=C(C1=O)C(c1ccc(O)cc1)NC(=O)N2 (stereo not shown) [3b, 4-(4-Hydroxyphenyl)-6-octyl-3,4,6,7-tetrahydro-1H-pyrrolo[3,4-d]pyrimidine-2,5-dione] | 2.6 µg/mL | – | –
4-(2-Hydroxyphenyl)-6-(2-nitrophenyl)-3,4,6,7-tetrahydro-1H-pyrrolo[3,4-d]pyrimidine-2,5-dione [4h] | 1.72 µg/mL | approximately 70% | moderate activity
O=C1NC2=C(C(=O)N(Cc3ccc(Cl)cc3)C2)C(c2ccccc2O)N1 (stereo not shown) [4c, 6-(4-Chlorobenzyl)-4-(2-hydroxyphenyl)-3,4,6,7-tetrahydro-1H-pyrrolo[3,4-d]pyrimidine-2,5-dione] | – | less than 50% | no inhibition
